PubChem BioAssay
Inconclusive results are not listed.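 How the source made its calls, unless noted: active means inhibition over a set limit, the all-compound mean plus 3 SD, in both replicate runs; inconclusive means over that limit in just one replicate run; inactive means at or under that limit in both runs.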

Key:
[1] = S. cerevisiae growth inhibition in permissive medium (OD615), pilot counter-assay for S. cerevisiae lifespan shortening project, permissive growth control (AID 705;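 active means growth inhibition above 25% in both replicates, a cutoff set 3 SD above the mean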); conditions: OD615, 24 h, at 10 µM, active compounds read high
Procedure, shortened: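 System – S. cerevisiae with engineered DeaD lifespan system · Buffer or medium – SC raffinose/galactose permissive medium · Schedule – cells pre-grown 4 h, then 24 h compound exposure, 30 °C humidified · Technique – culture turbidity as optical density at 615 nm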

[2] = S. cerevisiae growth inhibition in restrictive medium, OD615, pilot screen, restrictive growth control, yeast lifespan reduction project (AID 706;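 active means growth inhibition above a set limit, 3 SD over mean compound inhibition, in both replicates, cut at about 43% in these data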;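 further: modified DeaD lifespan yeast strain shifted to restrictive glucose medium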); conditions: OD615, 48 h, at 10 µM, active compounds read high
Procedure, shortened: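 Material: engineered S. cerevisiae DeaD strain / Medium: glucose-based CSMM-D restrictive medium / Compound: single dose of 10 µM compound final, 0.25% DMSO / Timing: 4 h pre-incubation, 48 h exposure at 30 °C / Technique: OD615 absorbance reading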

[3] = doxorubicin toxicity protection in MRP-1 cells – H69AR cells, CellTiter-Glo, duplicate, MRP-1 activator project, pilot screen (AID 807;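 active means viability increase at or above a cutoff of the median across tested compounds plus 3 SD, cut at about 8.5% in these data, passing the limit was not always enough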;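 further: compound pretreatment 18-22 h then 72 h combined with doxorubicin; 0% = doxorubicin alone and 100% = vehicle without doxorubicin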); conditions: H69AR viability with doxorubicin, CellTiter-Glo luminescence; at 10 µM; active compounds read high
[4] = viability of HCT116 without oncogenic beta-catenin – human colon tumor cells, pilot screen (AID 823;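 active means cell viability at or below a set limit in both duplicate runs, the limit being the all-compound median minus 4 SD, cut at about 23% in these data, passing the limit was not always enough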;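 further: 0% = wells killed by 20 µM Hyamine and 100% = untreated DMSO cell wells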); conditions: HCT116 beta-catenin knockout viability, CellTiter-Glo, 60 h; at 10 µM; active compounds read low
[5] = viability of PTEN-null HCT116 cells – cell-based, HCT116 clonal line, CellTiter-Glo, pilot screen (AID 824;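 active means viability at or below 27.92% in each of two runs, the all-compound median minus 4 SD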;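 further: 0% = 20 µM Hyamine control and 100% = vehicle cell control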); conditions: HCT116 PTEN-deleted viability, 60 h, at 10 µM, active compounds read low
[6] = RAM pathway blockade in budding yeast – dse1pr::URA3 reporter, 5-FOA selection, pilot screen (AID 869);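 further: 0% = DMSO wells with no growth and 100% = 10 µM 1-NA-PP1 with full growth; RAM network block rescues cells from 5-FOA so hits raise OD615 growth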; conditions: S. cerevisiae dse1pr::URA3 5-FOA growth, OD615, 2 d; at 10 µM; active compounds read high; strain carries analog-sensitive mutant Cbk1 kinase
[7] = RAM signaling pathway blockade in yeast – S. cerevisiae, Pdr1DBD-CYC8 efflux-inhibited sensitized strain, primary screen (AID 1298;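 active means RAM network inhibition above 8.4% in each of two replicates, 3 SD over the compound average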;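 further: 0% = DMSO untreated cells without growth and 100% = 10 µM 1-NA-PP1 full growth; higher means more yeast growth rescued from 5-FOA killing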); conditions: S. cerevisiae cbk1-as DSE1-URA3 strain, 5-FOA growth OD615, 2 d; at 50 µM; active compounds read high

CCCC(C(=O)N1CCOCC1)N1C(=O)C2C3C=CC(C3)C2C1=O (centres undefined)
inactive: growth inhibition [1] -8.63% | growth inhibition [2] 3.61% | viability increase [3] 0.84% | viability [4] 99% | viability [5] 99% | inhibition [6] 0.215% | RAM network inhibition [7] -0.83%

Cc1c(C(=O)NCc2cccnc2)oc2ccc(S(=O)(=O)N3CC(C)CC(C)C3)cc12 (centres undefined)
inactive: growth inhibition [1] -3.33% | growth inhibition [2] 16.4% | viability increase [3] -4.52% | viability [4] 93% | viability [5] 87.1% | inhibition [6] 1.87% | RAM network inhibition [7] 2.77%

CCC(=O)Nc1ccc(C(=O)c2ccccc2)cc1
inactive: growth inhibition [1] -6.81% | growth inhibition [2] -2.21% | viability increase [3] 2.97% | viability [4] 98.5% | viability [5] 97% | inhibition [6] 1.16% | RAM network inhibition [7] 2.9%

COCN(C#N)c1nc(OC)nc(OC)n1
inactive: growth inhibition [1] 0.79% | growth inhibition [2] 7.01% | viability increase [3] 2.98% | viability [4] 103% | viability [5] 104% | inhibition [6] -0.1% | RAM network inhibition [7] 2.34%

CC(C)CC(NS(=O)(=O)c1ccc2c(c1)oc(=O)n2C)C(=O)NC1CCCc2ccccc21 (centres undefined)
inactive: growth inhibition [1] 0.005% | growth inhibition [2] -5.15% | viability increase [3] -6.23% | viability [4] 76.8% | viability [5] 71.8% | inhibition [6] 1.38% | RAM network inhibition [7] 6.99%

Cc1noc(C)c1S(=O)(=O)NCc1ccc2c(c1)OCO2
inactive: growth inhibition [1] -1.3% | growth inhibition [2] -6.16% | viability increase [3] -1.12% | viability [4] 97.5% | viability [5] 93.6% | inhibition [6] 2.77% | RAM network inhibition [7] 0.27%

Cc1nc2ccccc2c2oc(C(=O)NC3CC3)cc12
inactive: growth inhibition [1] -8% | growth inhibition [2] 5.36% | viability increase [3] -2.61% | viability [4] 112% | viability [5] 89.6% | inhibition [6] 0.79% | RAM network inhibition [7] -1.66%

CCOc1ccc(-c2cc(NC(=O)Cn3ncc4c3-c3ccccc3OC4)on2)cc1OCC
inactive: growth inhibition [1] -7.96% | growth inhibition [2] -3.25% | viability increase [3] 1.4% | viability [4] 98.8% | viability [5] 91.2% | inhibition [6] 1.22% | RAM network inhibition [7] -0.17%

O=C(Cc1cc(=O)[nH]c(=O)[nH]1)N1CCN(C(=O)c2ccco2)CC1
inactive: growth inhibition [1] -10.2% | growth inhibition [2] -26.6% | viability increase [3] -2.96% | viability [4] 95.6% | viability [5] 95.6% | inhibition [6] 0.59% | RAM network inhibition [7] 1.53%

COc1ccccc1C1C(C(N)=O)=C(C)Nc2nc(-c3ccccc3Cl)nn21 (centres undefined)
inactive: growth inhibition [1] -4.68% | growth inhibition [2] -4.21% | viability increase [3] -2.13% | viability [4] 92.9% | viability [5] 95.8% | inhibition [6] 0.48% | RAM network inhibition [7] -2.19%

COCCN1Cc2cccc(C(=O)NCc3cccnc3)c2C1=O
inactive: growth inhibition [1] 3.25% | growth inhibition [2] 10.2% | viability increase [3] 0.03% | viability [4] 111% | viability [5] 101% | inhibition [6] 3.75% | RAM network inhibition [7] 0.51%

Cc1cc(C)n(-c2nc3ccccc3nc2Nc2ccc(CC(=O)O)cc2)n1
inactive: growth inhibition [1] 5.73% | growth inhibition [2] -0.88% | viability increase [3] -1.81% | viability [4] 98.8% | viability [5] 95.5% | inhibition [6] -1.14% | RAM network inhibition [7] -2.71%

Clc1ccccc1CSc1nnc(-c2cccnc2)n1Cc1ccco1
inactive: growth inhibition [1] 2.38% | growth inhibition [2] 23.5% | viability increase [3] -4.89% | viability [4] 90.4% | viability [5] 91% | inhibition [6] 1.38% | RAM network inhibition [7] 4.7%

CC(C)NC(=O)c1cc2c(-c3ccc(Cl)cc3)nn(C)c2s1
inactive: growth inhibition [1] -10.4% | growth inhibition [2] 3.42% | viability increase [3] -6.18% | viability [4] 74.5% | viability [5] 76.8% | inhibition [6] 3.84% | RAM network inhibition [7] 4.3%

COc1ccc(C(=O)Nc2cccnc2)cc1S(=O)(=O)N1CCOCC1
inactive: growth inhibition [1] -8.01% | growth inhibition [2] -10.6% | viability increase [3] -0.17% | viability [4] 103% | viability [5] 99.1% | inhibition [6] 0.84% | RAM network inhibition [7] 0.46%

Cn1c(NC(=O)CCc2ccccc2)cc(=O)n(C)c1=O
inactive: growth inhibition [1] -8.68% | growth inhibition [2] -8.72% | viability increase [3] -3.77% | viability [4] 102% | viability [5] 96.9% | inhibition [6] 0.855% | RAM network inhibition [7] -0.05%

CCOC(=O)N1CCN(C(=O)c2ccc3c(=O)n(CCC4=CCCCC4)c(=S)[nH]c3c2)CC1
inactive: growth inhibition [1] -6.92% | growth inhibition [2] 3.16% | viability increase [3] -7.23% | viability [4] 49.1% | viability [5] 45.5% | inhibition [6] 3.38% | RAM network inhibition [7] 4.35%
